Source: PubChem BioAssay (The Scripps Research Institute Molecular Screening Center)
PRMT1 inh: blocks human protein arginine methyltransferase 1 | hit rate 1.3% among 370,000 | recombinant PRMT1, activity-based probe fluorescence polarization | inhibition, % at 2.79 µM | Q99873 | AID 652257;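 active means inhibition above about 21% made by adding two undisclosed values, limit read from the data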
SIAE inh: inhibitors of human sialic acid acetylesterase SIAE | Q9HAT2 | SIAE FP-Rh probe binding, fluorescence polarization | inhibition, % at 9.66 µM | hit rate 0.69% among 370,000 | AID 1053197;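 active means inhibition above a cutoff: mean of compounds within the control limits plus 3 SD of those, cut at about 17% in these data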
Target sequence (Q9HAT2 whole entry, looked up): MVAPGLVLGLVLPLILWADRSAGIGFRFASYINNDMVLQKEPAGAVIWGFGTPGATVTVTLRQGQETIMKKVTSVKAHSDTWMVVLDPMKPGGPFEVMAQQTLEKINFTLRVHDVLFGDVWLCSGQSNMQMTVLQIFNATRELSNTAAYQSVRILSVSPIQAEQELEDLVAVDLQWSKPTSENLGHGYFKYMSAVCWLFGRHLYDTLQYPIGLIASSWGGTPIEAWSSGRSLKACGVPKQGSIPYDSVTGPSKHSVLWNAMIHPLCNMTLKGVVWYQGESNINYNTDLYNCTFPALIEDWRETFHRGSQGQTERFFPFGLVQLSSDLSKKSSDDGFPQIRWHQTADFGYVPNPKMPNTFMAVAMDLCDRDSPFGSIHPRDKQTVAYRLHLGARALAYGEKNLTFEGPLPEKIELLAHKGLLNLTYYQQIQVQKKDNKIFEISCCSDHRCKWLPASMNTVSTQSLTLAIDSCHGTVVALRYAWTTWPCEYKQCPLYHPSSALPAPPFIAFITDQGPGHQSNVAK
rCAG binder-1: r(CAG) repeat RNA binding; hit rate 1.3% among 370,000; TO-PRO-1 dye displacement fluorescence; inhibition, % at 3 µM;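 active means inhibition above the plate cutoff, the mean of all test compounds on that plate plus 3 SD, cut at about 35% in these data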;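 further: higher means more dye released from RNA so lower well fluorescence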
mABHD4 FP: inhibitors of mouse ABHD4. purified mABHD4, FP-Rh probe fluorescence polarization. AID 720543. Q8VD66. hit rate 0.54% among 370,000. inhibition, % at 8.92 µM;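 active means inhibition exceeding the mean over every tested compound plus 3 SD, cut at about 30% in these data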
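system = mouse ABHD4 enzyme, wild type | medium = HEPES pH 7.0, NaCl, Pluronic buffer | also added = FP-Rh probe | incubation = Enzyme–compound pre-incubation 45 min, then probe 60 min, both 25 °C | technique = fluorescence polarization, excitation 525 nm, emission 598 nm, BODIPY TMR filters | controls = S159A mutant high control, sample median low control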
HTRA1 inh: inhibitors of human serine peptidase HTRA1 | Q92743 | recombinant HTRA1, FP-rhodamine activity-based probe, fluorescence polarization | inhibition, % at 5.96 µM | hit rate 0.5% among 340,000 | AID 504803; in the data active means inhibition above about 36%
rCAG binder conf: r(CAG) RNA repeat binding, confirmation; shares compounds with rCAG binder-1; TO-PRO-1 dye displacement fluorescence; AID 652065; inhibition, % at 3 µM; hit rate 70% among 4,300;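 active means inhibition above a per-plate cutoff, the mean inhibition of sample wells plus 3 SD, cut at about 35% in these data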;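 further: loss of TO-PRO-1 fluorescence as compound displaces dye from 1x1 AA loop RNA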
DNA CAG counter: DNA CAG dye complex inhibition counter-screen | shares compounds with rCAG binder-1 | d(CAG) DNA oligo TO-PRO-1 dye displacement, fluorescence | inhibition, % at 3 µM | hit rate 94% among 4,300;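 active means inhibition above its plate's cutoff, the mean test-well inhibition plus 3 SD, cut at about 4.8% in these data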;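 further: hits displace the dye from DNA and so lower well fluorescence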
dCAG dye DR: DNA CAG dye complex inhibition, dose response counter-screen | shares compounds with rCAG binder-1 | DNA CAG/GTC duplex TO-PRO-1 dye displacement fluorescence | AID 686960 | hit rate 20% among 250 | IC50, µM; in the data active means IC50 below about 10 µM
dCAG TOPRO ctr: DNA CAG dye complex inhibition, late stage dose response; shares compounds with rCAG binder-1; d(CAG) DNA duplex TO-PRO-1 dye displacement, fluorescence; IC50, µM; hit rate 80% among 30
rCAG binder-2: binds r(CAG) RNA repeats in late stage dose response | shares compounds with rCAG binder-1 | r(CAG) RNA TO-PRO-1 dye displacement, fluorescence | IC50, µM | hit rate 100% among 30
Each line names hits and unclear results; the compound was inactive in the other large screens (follow-up assays come after a bar, where shown). A selection: hits, their analogues and other compounds. The true share with any hit is near 3.3%. Unless noted, how the calls were made is not given here.

O=C(O)c1cc(-c2ccc(Cl)c(Cl)c2)n(-c2ccccc2)n1	rCAG binder-1 41 | rCAG binder conf inactive | DNA CAG counter inactive
CCc1ccc(NC(=S)N(Cc2cccc(Br)c2)CC2CCC(C(=O)O)CC2)cc1 (stereo unspecified)	rCAG binder-1 42 | rCAG binder conf 53 | DNA CAG counter 18
O=C1N=c2ccc(Br)cc2=C1c1sc(=S)n(NS(=O)(=O)c2ccccc2)c1O	rCAG binder-1 81 | rCAG binder conf 80 | DNA CAG counter 50
Oc1csc(Cc2nc(-c3ccc(Br)cc3)cs2)n1	none
C[C@@H]1COc2cccc(N3CCSCC3)c2S(=O)(=O)N1C	none (no result: HTRA1 inh)
O=c1oc2ccccc2c(Nc2cc3ccccc3cc2O)c1[N+](=O)[O-]	rCAG binder-1 41 | rCAG binder conf 56 | DNA CAG counter 20
O=C(O)c1ccc(NC(=S)NC(=O)c2cccc(COc3ccccc3)c2)cc1	rCAG binder-1 48.4 | rCAG binder conf 48.8 | DNA CAG counter 16.3
O=C(c1cccc(S(=O)(=O)Nc2ccccc2Cl)c1)N1CCN(c2ccccc2O)CC1	rCAG binder-1 41 | rCAG binder conf inactive | DNA CAG counter 9.3
CCCCc1ccc(NC(=O)CSCc2cc(=O)[nH][nH]2)cc1	rCAG binder-1 42 | rCAG binder conf inactive | DNA CAG counter 4.5
CCC(Sc1nc(-c2cccc(OC)c2)c(C#N)c(=O)[nH]1)C(=O)Nc1nnc(C(C)C)s1 (stereo unspecified)	rCAG binder-1 75 | rCAG binder conf 75 | DNA CAG counter 38
CC1=C([N+](=O)[O-])C(c2ccccc2)C2=C(N1)c1ccccc1C2=O (stereo unspecified)	none
COc1ccc(C2=NN(C(=O)COC(=O)c3ccc(NC(=O)CC#N)cc3)C(c3ccco3)C2)cc1 (stereo unspecified)	rCAG binder-1 35 | rCAG binder conf inactive | DNA CAG counter 18
C=CCOc1ccc(/C=C2\SC(=S)N(NS(=O)(=O)c3ccc(C)cc3)C2=O)cc1	rCAG binder-1 80 | rCAG binder conf 84 | DNA CAG counter 53
CCN(CC)C(=O)c1cccc(-c2csc(C(C)(O)c3cccc(F)c3)n2)c1 (stereo unspecified)	none (no result: HTRA1 inh)
COCc1cc(N2CCN(C(=O)OC(C)(C)C)C[C@@H]2C)ccc1Br	none (no result: HTRA1 inh)
Cc1nc(C)c(C(=O)Nc2nc3c(C)cccc3s2)o1	none
COc1ccc(-c2oc3c4c2C(=O)OCCOC4CCC3)cc1 (stereo unspecified)	none (no result: HTRA1 inh)
C[C@@H]1CN([C@@H](C)CO)C(=O)c2cc(Br)cnc2O[C@@H]1CN(C)S(=O)(=O)c1ccc(F)cc1	none
Cc1ccc(C2(c3ccccc3)NC(=O)N(CC(=O)NC3CCS(=O)(=O)C3)C2=O)cc1C (stereo unspecified)	none
COc1ccccc1-n1c(SCC(=O)Nc2ccc(Br)cc2)nc(O)cc1=O	rCAG binder-1 42 | rCAG binder conf inactive | DNA CAG counter 7.5
CCOc1cc(/C=C2/SC(=O)N(CC(=O)N3CCc4ccccc4C3)C2=O)ccc1OCC(=O)O	rCAG binder-1 57 | rCAG binder conf 60 | DNA CAG counter 21
CN(C)/C=C/C(=O)c1cccc([N+](=O)[O-])c1	none (no result: HTRA1 inh)
Cc1ccc(NS(=O)(=O)c2ccc(C)c(C(=O)Nc3ccc(S(=O)(=O)Nc4onc(C)c4C)cc3)c2)cc1	rCAG binder-1 64 | rCAG binder conf 70 | DNA CAG counter 35
S=c1[nH]nc(-c2cc(-c3ccccc3)n[nH]2)n1/N=C/c1cccc(Cl)c1	rCAG binder-1 35 | rCAG binder conf 70 | DNA CAG counter 32 | dCAG dye DR inactive
C=CCN1C(=O)/C(=C/c2ccc(OCC(=O)O)cc2)S/C1=N/c1nccs1	rCAG binder-1 56 | rCAG binder conf 57 | DNA CAG counter 17
COc1ccc(NC(=O)Nc2nnc(CC(=O)Nc3ccccc3)s2)cc1	rCAG binder-1 42 | rCAG binder conf inactive | DNA CAG counter 15
O=C(O)CCN1C(=O)c2ccc(NC(=O)c3ccco3)cc2C1=O	none
COCc1ccc(O)c2ncccc12	none
Cc1ccc(N2C(=O)CC(Sc3nc(C)cc(C)n3)C2=O)cc1 (stereo unspecified)	none
Cc1ccc(Sc2ncccc2C(=O)NCc2cc([N+](=O)[O-])ccc2O)cc1C	rCAG binder-1 35 | rCAG binder conf inactive | DNA CAG counter 5.3
CCS(=O)(=O)c1ccc(O)c(NC(=O)c2ccc(S(=O)(=O)N3CCCCCC3)cc2)c1	rCAG binder-1 37 | rCAG binder conf 46 | DNA CAG counter 11
CC1(C)CC(=O)C=C(Nc2ccccc2NC(=O)c2cc(Cl)ccc2F)C1	none (no result: HTRA1 inh)
Cc1ccoc1C(=O)Nc1cccc2ccccc12	none
COC(=O)C1CCN(C(=O)c2cc(-c3ccco3)nc3ccccc23)CC1	PRMT1 inh 22, rCAG binder-1 41 | rCAG binder conf inactive | DNA CAG counter 15
Cc1ccc(CN2[C@@H](Cc3ccccc3)C(=O)CS2(=O)=O)cc1	rCAG binder-1 41 | rCAG binder conf inactive | DNA CAG counter 9.1
CCc1ccc(N2CC(C(=O)OCC(=O)NC3CC3)CC2=O)cc1 (stereo unspecified)	none
COc1ccc([C@H]2C(C(=O)O)=C[C@@H](CC3CCCC3)N2S(=O)(=O)c2ccc(C)cc2)cc1OC	rCAG binder-1 56 | rCAG binder conf 52 | DNA CAG counter 17
CCCCc1ccc(S(=O)(=O)NC(=O)C2(C)CCN2C(=O)C/C=C/c2ccccc2)cc1 (stereo unspecified)	rCAG binder-1 58 (no result: HTRA1 inh) | rCAG binder conf 55 | DNA CAG counter 18
O=C(/C=C/c1ccc(F)cc1)NC(=S)Nc1ccccc1O	none
CCN(c1ccc(OC)cc1)S(=O)(=O)c1nnc(NC(=O)COc2ccc(F)cc2)s1	rCAG binder-1 56 | rCAG binder conf 57 | DNA CAG counter 21 | dCAG dye DR inactive | dCAG TOPRO ctr 5.5 | rCAG binder-2 1.8
CCN1CCN(C(=O)/C=C/c2ccc(C(C)C)cc2)CC1	none
COCCCN1C(=O)[C@H](CC(=O)NCc2cccc(C(F)(F)F)c2)[C@]2(C(=O)OC)CCCCC=C12	none (no result: HTRA1 inh)
